Bioassay records deposited in PubChem by several laboratories.
In the library only some 2.3% were active in any assay of this set; here they are far more common.
Bim-Mcl-1: disrupts Bim peptide binding to human Mcl-1; Bead-based flow cytometry, Bim peptide-Mcl-1 binding; Q07820; 0.1% of 190,000 active; inhibition, % at 10 µM; in the data active = inhibition above about 40%;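 also: 0% = no compound tracer wells and 100% = peptide blocker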
Target sequence (Q07820 whole entry, looked up): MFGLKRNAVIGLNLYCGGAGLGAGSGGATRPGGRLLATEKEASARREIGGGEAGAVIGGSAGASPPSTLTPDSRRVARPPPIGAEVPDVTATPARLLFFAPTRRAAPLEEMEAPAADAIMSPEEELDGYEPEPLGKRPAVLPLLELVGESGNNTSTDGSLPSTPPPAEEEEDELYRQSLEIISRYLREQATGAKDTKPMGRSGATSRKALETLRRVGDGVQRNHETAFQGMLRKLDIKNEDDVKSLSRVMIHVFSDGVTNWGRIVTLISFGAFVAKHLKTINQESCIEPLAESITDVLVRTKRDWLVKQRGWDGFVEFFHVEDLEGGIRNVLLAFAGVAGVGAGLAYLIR
DSG3 Ab inh: blocks pemphigus antibody binding to human desmoglein-3 | P32926 | DSG3-coupled beads, scFv-anti-DSG3-GFP binding, flow cytometry; stronger effect = lower value | binding (percent of control), % at 10 µM | 0.48% of 310,000 active;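 active = binding more than 3 SD below its plate's average and above zero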;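 also: hits lower antibody fragment binding to DSG3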
T cell HTS: T cell immune modulation candidate. 2C CD8+ T cell-vesicle binding, flow cytometry; stronger effect = lower value. response (vesicle binding), % at 7 µM. 0.068% of 330,000 active. AID 2052;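 active = response, share of CD8 T cells binding vesicles, and their 90th percentile fluorescence all below set limits, cut at about 80% in these data, passing the limit was not always enough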;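 also: values below 100% mean blocked vesicle binding to the CD8+ T cells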
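Assay system: 2C TCR transgenic mouse naive CD8+ T cells, MACS-purified | Read-out: CD8+ gate FL2 mean fluorescence as % of same-row positive control | Signal: High-throughput flow cytometry with anti-B7-1 and anti-CD8 staining | Timing: Binding step 1.5 h, 37 °C, antibody labelling 20 min, ice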
MCL1-BIM inh: MCL1-BIM-BH3 interaction inhibition (human); Q07820; GST-MCL1 / FITC-Bim-BH3 fluorescence polarization; inhibition, % at 10.9 µM; 0.68% of 320,000 active;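 active = inhibition above the mean inhibition of all tested compounds plus 3 SD, set per campaign, cut at about 40% in these data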;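 also: 0% = DMSO wells and 100% = unlabeled Bim-BH3 peptide control; higher means more loss of mP so more displacement of Bim peptide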
Mcl1 Noxa PPI: disrupts binding of human Mcl-1 to Noxa peptide. Q07820. TR-FRET Mcl-1/Noxa peptide binding, 2 h. inhibition, % at 21.7 µM. 1.5% of 220,000 active. AID 1022;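 active = compounds that cut the protein-peptide binding signal by more than 50% relative to plate controls in a single-dose test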;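 also: His-tagged Mcl-1 with rhodamine Noxa BH3 peptide and terbium anti-His antibody; 0% = Mcl-1 plus Noxa peptide wells and 100% = peptide-only wells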
Mcl1 Bid PPI: Mcl-1/Bid interaction inhibition; Q07820; TR-FRET Mcl-1/Bid-Dy647 peptide binding, 1536-well; inhibition, % at 21.7 µM; 0.97% of 220,000 active;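 active = compounds that cut the binding signal by more than half at the single screening dose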;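 also: His-tagged Mcl-1 with europium anti-His antibody binding Bid BH3 peptide; 0% = Mcl-1 plus peptide wells and 100% = peptide-only wells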
Active calls of the source: *; . = no result given.

SMILES	Bim-Mcl-1	DSG3 Ab inh	T cell HTS	MCL1-BIM inh	Mcl1 Noxa PPI	Mcl1 Bid PPI
CC(=O)OCCNc1cc(Sc2nc3ccccc3[nH]2)c2nonc2c1[N+](=O)[O-]	-6.0	117.6	241.7	4.7	61.0*	-106.3
CCOc1ccc(NC(=O)CN(C)C(=O)c2ccc3c(c2)S(=O)(=O)N=C2CCCCCN23)cc1OCC	.	105.2	.	.	.	.
Cc1ccc(C(=O)Nc2cccc(NC(=O)c3cccs3)c2)c(C)c1	.	114.1	228.4	4.5	.	.
O=C(NC(=S)Nc1ccc(-c2ccc(CO)o2)cc1)c1cccs1	-3.0	.	200.5	-0.2	63.2*	-20.4
COCCOC(=O)c1[nH]c2c(c1C)C(=O)CC(c1ccco1)C2 (centres undefined)	-2.0	109.0	162.0	12.2	52.5*	-1.9
COc1ccc(C(CC(=O)N2CCCCC2)c2c(OC)cc(OC)c3c(-c4ccccc4)cc(=O)oc23)cc1 (centres undefined)	.	94.8	162.5	31.8	63.4*	-102.4
C#CCOCCOCCOCCNc1nc(N2CCN(C(=O)[C@H]([C@@H](C)CC)n3cc([C@@H](N)CO)nn3)CC2)nc(N2CCN(C(=O)[C@H]([C@@H](C)CC)n3cc([C@@H](N)CC(C)C)nn3)CC2)n1	-2.0	118.4	266.6	42.6*	22.7	55.8*
Cn1cc([N+](=O)[O-])c(C(=O)NC2CCCCCCC2)n1	.	.	394.8	-2.8	.	.
COc1ccc(CNC(=O)c2ccc(Cl)c(NC3=NC4CS(=O)(=O)CC4S3)c2)cc1 (centres undefined)	.	67.6*	787.6	4.6	.	.
COc1ccc(N2CCN(S(=O)(=O)CCNC(=O)c3cc(=O)c4ccccc4o3)CC2)cc1	.	-12.3*	217.7	1.6	.	.
COc1cccc2c(=O)c(C/C=C(/C)Cl)c(C)[nH]c12	0.0	101.3	170.4	-1.3	10.9	91.6*
CC1(C)CC(=O)C(N=Nc2cc(Cl)c(Cl)c(Cl)c2)=C(O)C1	42.0*	103.9	199.0	4.3	0.8	-33.6
CCOc1ccc(NC(=O)CN2CCN(c3ccc(F)cc3)CC2)cc1S(=O)(=O)N1CCCC1	.	103.7	.	.	.	.
N#CC(=C=[N-])c1nc2ccccc2nc1-[n+]1cccc(NC(=O)c2cccs2)c1	.	50.9*	668.1	9.3	38.6	4.6
O=C(NCc1cc([N+](=O)[O-])ccc1O)c1cc(-c2ccncc2)nc2ccccc12	.	99.6	319.4	-2.5	.	.
CCOC(=O)c1c(C)oc2c1C(=O)c1ccccc1C2=O	0.0	100.6	93.2	3.8	20.3	-19.3
CN(C)C(=O)CCc1ccc2c3c([nH]c2c1)[C@]1(CCC2CCCC2)[C@@H](C(=O)N2CCOCC2)C[C@H](CC(=O)NCCc2ccccn2)C(=O)N1CC3	.	98.2	.	.	.	.
Cc1ccc(-n2nc(C)c(C(=O)Nc3cccc(C(=O)NC4CC4)c3)n2)c(C)c1	.	97.9	237.8	-0.9	.	.
O=C(NCc1cccc(Cl)c1)c1cnccn1	-3.0	107.6	107.2	45.8*	22.8	-10.1
O=[N+]([O-])c1cccc(N(CC(O)CN2CCCCC2)S(=O)(=O)c2ccccc2)c1 (centres undefined)	.	118.8	218.6	0.7	.	.
Cc1cc(NC(=O)CCC(=O)NNC(=O)c2ccc(C(C)(C)C)cc2)no1	-2.0	101.5	381.2	5.6	-7.6	-36.5
C[C@@H]1O[C@@H](Oc2c(-c3ccc(O)c(O)c3)oc3cc(O)cc(O)c3c2=O)[C@H](O)[C@H](O)[C@H]1O	.	101.0	240.9	.	.	.
CNC(=O)c1ccc(Nc2nnc(-c3ccc(O)cc3)c3ccccc23)cc1	.	110.9	380.0	2.8	.	.
Cc1ccc(CC(NC(=O)c2ccc(C)cc2)C(=O)O)cc1 (centres undefined)	.	102.2	.	.	.	.
COc1ccc(C(=O)Nc2ccc(NC(=O)C3CC3)cn2)cc1	.	104.6	466.4	3.4	.	.
Cn1cc(/C=C(\C#N)C(=O)Nc2cccc([N+](=O)[O-])c2)c2ccccc21	3.0	99.0	452.4	-1.8	28.9	51.9*
O=C(NCCCc1ccccc1)c1cnc2n(c1=O)CCS2	-1.0	99.9	430.7	1.1	-8.8	0.1
C=CCN1C(=O)c2ccc(C(=O)N(CC(C)C)c3c(N)n(CCCC)c(=O)[nH]c3=O)cc2C1=O	.	75.6*	356.9	-4.6	.	.
Cc1ccc(S(=O)(=O)c2nc(S(C)(=O)=O)sc2N2CCC3(CC2)OCCO3)cc1	.	106.4	467.9	1.8	.	.
O=C(COC(=O)c1cc[n+]([O-])cc1)NCc1ccccc1Cl	0.0	105.8	412.6	-3.2	71.6*	-13.1
